pIC50: −log10 of the molar value. The source made the active and inactive calls. No cut-off for these calls is given here.
Columns and labels:
[1] = test system: HL-60; assay: Growth inhibition of human HL60 cells at 250 uM after 48 hrs by cell proliferation assay; format: functional, cell-based
[2] = Growth inhibition of rat 3Y1 cells at 250 uM after 48 hrs by cell proliferation assay; format: cell-based; details: 3y1, 48 h
Outline: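 Cells seeded in 96-well plates at 5 × 10^3 per well. Compounds dissolved in DMSO and applied for 48 h. Viability read with an EZ-CyTox cell viability kit by absorbance at 450 nm.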

[3] = test system: MDA-MB-231; assay: Growth inhibition of human MDA-MB-231 cells at 250 uM after 48 hrs by cell proliferation assay; format: functional, cell-based
Outline: (§1)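 MDA-MB-231 breast adenocarcinoma cells at 5 × 10^3 per well in a 96-well microplate. Compounds were dissolved in DMSO and applied for 48 h, including a 250 μM level. Viability was measured with the EZ-CyTox kit as A450.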

[4] = test system: K562; assay: Growth inhibition of human K562 cells at 250 uM after 48 hrs by cell proliferation assay; format: functional, cell-based
Outline: (§2)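 K562 leukemia cells seeded at 3 × 10^4 per well in 96-well plates and exposed for 48 h to compounds in DMSO, including 250 μM. Readout was EZ-CyTox cell viability reagent with absorbance at 450 nm.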

[5] = test system: Hep 3B2; assay: Growth inhibition of human Hep3B cells at 250 uM after 48 hrs by cell proliferation assay; format: functional, cell-based
Outline: (§3)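 Hep3B hepatocellular carcinoma cells plated at 5 × 10^3 per well in 96-well format. Treatment with DMSO-dissolved compounds, including 250 μM, lasted 48 h. Proliferation was read with the EZ-CyTox kit by A450.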

[6] = test system: MDA-MB-231; assay: Growth inhibition of human MDA-MB-231 cells after 48 hrs by cell proliferation assay; format: functional, cell-based; details: MDA-MB-231, 48 h; outline: as §1
[7] = test system: K562; assay: Growth inhibition of human K562 cells after 48 hrs by cell proliferation assay; format: functional, cell-based; details: K562, 48 h; outline: as §2
[8] = Growth inhibition of human Hep3B cells after 48 hrs by cell proliferation assay; format: functional, cell-based, Hep 3B2; outline: as §3
[9] = Growth inhibition of rat 3Y1 cells after 48 hrs by cell proliferation assay; format: cell-based; details: 3Y1, 48 h
Outline: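 Rat 3Y1 fibroblasts seeded at 5 × 10^3 per well in 96-well plates and exposed 48 h to DMSO-dissolved test compounds. Proliferation was quantified with the EZ-CyTox viability kit by absorbance at 450 nm.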

[10] = test system: HL-60; assay: Growth inhibition of human HL60 cells after 48 hrs by cell proliferation assay; format: functional, cell-based; details: HL-60, 48 h

CC(=O)N1c2ccccc2[C@]2(O)C[C@@H]3C(=O)N[C@@H](CC(C)C)C(=O)N3[C@H]12 [PROTUBONINE A]
growth inhibition (GI) [1]: inactive
growth inhibition (GI) [2]: Not Active
growth inhibition (GI) [3]: inactive
growth inhibition (GI) [4]: inactive
growth inhibition (GI) [5]: inactive

CC(=O)O[C@@]12C[C@@H]3C(=O)N[C@@H](CC(C)C)C(=O)N3[C@@H]1N(C(C)=O)c1ccccc12 [PROTUBONINE B]
growth inhibition (GI) [1]: inactive
growth inhibition (GI) [2]: Not Active
growth inhibition (GI) [3]: inactive
growth inhibition (GI) [4]: inactive
growth inhibition (GI) [5]: inactive

CCC(C)[C@@H]1NC(=O)[C@@H](Cc2ccccc2)n2c1nc1c(c2=O)C=CC=CO1 (stereo not given in full) [PROTUBOXEPIN A]
pIC50 [6]: 3.89
pIC50 [7]: 3.60
pIC50 [8]: 3.82
pIC50 [9]: 3.74
pIC50 [10]: 4.12

— ChEMBL document CHEMBL1799980, “Protuboxepins A and B and protubonines A and B from the marine-derived fungus Aspergillus sp. SF-5044” (J Nat Prod, 2011)
